The results in this text go back to PubChem BioAssay AID651876 (Broad Institute, 2012).

The test addresses Kelch-like ECH-associated protein 1 (Homo sapiens) (UniProt Q14145). In words: Keap1 Kelch binding to Nrf2 peptide inhibition, confirmation, orthogonal assay for Keap1-Nrf2 interaction inhibitor project, biophysical, competitive SPR, dry powder (AID 651876). Conditions: stronger effect = higher value. The gist of the method:
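Test system: Keap1 Kelch domain, biochemical. Quantity: 40 nM Kelch domain. Also added: biotinylated 16mer Nrf2 peptide captured on streptavidin CM5 surface. Doses: compound at 5 or 50 µM. Times: room-temperature preincubation, 25 °C binding. Signal: Double-referenced surface plasmon resonance, initial association-phase slopes. Measure: % inhibition via free Kelch domain fraction.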

Each structure is given as a SMILES string. Where “and” joins values, the source holds several entries; their conditions need not be identical. Identical values can stand only once. Calls of active or inactive are those of the source.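 Rule for the calls: active = inhibition above 20% at 50 µM; inactive = the rest.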

Sequence of Kelch-like ECH-associated protein 1 (Homo sapiens) (Q14145 whole entry, looked up, the tested form may be a part): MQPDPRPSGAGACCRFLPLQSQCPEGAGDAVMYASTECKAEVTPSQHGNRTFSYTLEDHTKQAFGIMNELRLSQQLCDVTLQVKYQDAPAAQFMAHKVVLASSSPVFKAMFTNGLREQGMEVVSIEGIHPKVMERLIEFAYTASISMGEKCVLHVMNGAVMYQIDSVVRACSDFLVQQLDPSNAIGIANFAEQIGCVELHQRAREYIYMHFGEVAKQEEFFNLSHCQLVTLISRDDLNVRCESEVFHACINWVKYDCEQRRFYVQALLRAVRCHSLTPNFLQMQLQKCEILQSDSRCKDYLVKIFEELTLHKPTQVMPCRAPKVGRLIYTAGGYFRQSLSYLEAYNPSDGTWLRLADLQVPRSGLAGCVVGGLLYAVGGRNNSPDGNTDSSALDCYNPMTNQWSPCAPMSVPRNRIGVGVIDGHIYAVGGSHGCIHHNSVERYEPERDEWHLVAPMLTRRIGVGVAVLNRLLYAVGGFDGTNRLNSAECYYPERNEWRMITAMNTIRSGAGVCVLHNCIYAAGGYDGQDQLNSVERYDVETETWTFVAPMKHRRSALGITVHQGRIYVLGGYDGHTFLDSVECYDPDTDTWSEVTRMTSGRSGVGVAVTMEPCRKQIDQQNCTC

`Cc1ccc(S(=O)(=O)Nc2cc(C(C(=O)OC(C)C)C(=O)C(F)(F)F)c(O)c3ccccc23)cc1` (stereo unspecified): the inhibition – broadly, the change of the read-out against control, counted positive when it falls – (at 50 µM) was 80.3% and the inhibition (inhibition, at 5 µM) was found to be 30.2%. On the same counts, the results for `O=C(O)[C@H]1CCCC[C@H]1C(=O)N1CCc2ccccc2[C@H]1CNS(=O)(=O)c1ccc([N+](=O)[O-])cc1` are 26.7% and 4%. In the case of `O=C(O)C1CCCCC1C(=O)N1CCc2ccccc2[C@H]1C(=O)NC12CC3CC(CC(C3)C1)C2` (stereo partly specified), the inhibition by setting is: (at 50 µM) -0.6% (inactive); (inhibition, at 5 µM) -11.6%. In the case of `Cc1ccccc1S(=O)(=O)Nc1cc(C(C(=O)OC(C)C)C(=O)C(F)(F)F)c(O)c2ccccc12` (stereo unspecified), the inhibition by setting is: (at 50 µM) 86.4%; (inhibition, at 5 µM) 49.5%. With `COc1ccccc1CCNC(=O)[C@@H]1c2ccccc2CCN1C(=O)C1CCCCC1C(=O)O` (stereo partly specified), the inhibition (at 50 µM) is -4.2% (inactive) and -2.2% (inactive); the inhibition (inhibition, at 5 µM) was -12.8% and -7.2%. In the case of `O=C(O)[C@H]1CCCC[C@H]1C(=O)N1CCC2=C(CCCC2)C1CN1C(=O)c2ccccc2C1=O` (stereo partly specified), under “inhibition, at 5 µM”, the inhibition was 12.5% and -3.6%.

As to `COc1ccc(CCN=C2C=C(NS(=O)(=O)c3c(C)cc(C)cc3C)c3ccccc3C2=O)cc1`, the inhibition runs as follows: (at 50 µM) 8% (inactive); (inhibition, at 5 µM) 0%. As for `O=C(O)C1CCCCC1C(=O)N1CCc2ccccc2[C@H]1C(=O)NCCc1ccccc1` (stereo partly specified), the inhibition is, setting by setting: (at 50 µM) -3.7% (inactive); (inhibition, at 5 µM) -5.5%. Turning to `O=C(NCCO)c1ccccc1C(=O)NC[C@@H]1c2ccccc2CCN1C(=O)C1CCCCC1C(=O)O` (stereo partly specified), the inhibition reads like this: (at 50 µM) 32.1%; (inhibition, at 5 µM) 7.5%. Consider `O=C(O)c1ccccc1C(=O)NC[C@@H]1c2ccccc2CCN1C(=O)[C@@H]1CCCC[C@@H]1C(=O)O`, for which the inhibition is 9.5% (inactive) (at 50 µM) and 0.9% (inhibition, at 5 µM). On the same counts, the results for `Cc1ccc(S(=O)(=O)NNc2nc(N3CC(O)CC3C(=O)O)nc3ccccc23)cc1` (stereo unspecified) are -0.9% (inactive) and -1.1%. For the compound `O=C(O)C1CCCCC1C(=O)N1CCc2ccccc2C1c1ccccc1` (stereo unspecified), the inhibition reads like this: (at 50 µM) 3.2% (inactive); (inhibition, at 5 µM) -2%.

As for `O=C(NC[C@@H]1c2ccccc2CCN1C(=O)[C@@H]1CCCC[C@@H]1C(=O)O)c1ccccc1CO`, the inhibition runs as follows: (at 50 µM) 39.3%; (inhibition, at 5 µM) 7.3%. `COC(=O)CNc1nc(NS(=O)(=O)c2c(C)cc(C)cc2C)c2ccccc2n1`: the inhibition is 8.5% (inactive) (at 50 µM) and 1.1% (inhibition, at 5 µM). On the same counts, the results for `O=S(=O)(Nc1nc(NCC2CCCCC2)nc2ccccc12)c1ccccc1` are 7% (inactive) and -1.7%. In the same order, the values of `Cc1ccc(S(=O)(=O)Nc2cc(C(C(=O)OC(C)C)C(=O)C(F)(F)F)c(O)c3ccccc23)c(C)c1` (stereo unspecified) are 97% and 57.8%. As for `O=C(O)CCCC(=O)N1CCc2ccccc2C1CN1C(=O)c2ccccc2C1=O` (stereo unspecified), the inhibition (at 50 µM) was 2.3% (inactive) and the inhibition (inhibition, at 5 µM) turned out to be 6.4%. In the case of `O=C1c2ccccc2C(=O)N1CC1c2ccccc2CCN1C(=O)Cc1ccccc1` (stereo unspecified), the inhibition is 3.5% (inactive) (at 50 µM) and 3.1% (inhibition, at 5 µM). In the same order, the values of `Cc1cc(C)c(S(=O)(=O)Nc2ncnc3ccccc23)c(C)c1` are 1.5% (inactive) and -0.6%. As for `O=C(O)[C@@H]1CCCN1C(=O)N1CCc2ccccc2[C@H]1CN1C(=O)c2ccccc2C1=O`, the inhibition reads like this: (at 50 µM) 30.3%; (inhibition, at 5 µM) 1.7%.

Turning to `C=CC(=O)NC[C@@H]1c2ccccc2CCN1C(=O)[C@@H]1CCCC[C@@H]1C(=O)O`, the inhibition runs as follows: (at 50 µM) 1.1% (inactive); (inhibition, at 5 µM) -5.2%. On the same counts, the results for `O=C(O)C1CCCCC1C(=O)Nc1ccccc1CN1C(=O)c2ccccc2C1=O` (stereo unspecified) are 5.5% (inactive) and 3.8%. In the same order, the values of `O=C1c2ccccc2C(=O)N1C[C@@H]1c2ccccc2CCN1C(=O)C1CCCCC1` are 2.1% (inactive) and -0.3%.

With `O=C(NCCc1ccccc1)c1ccccc1C(=O)NC[C@@H]1c2ccccc2CCN1C(=O)C1CCCCC1C(=O)O` (stereo partly specified), the inhibition (at 50 µM) was 47.1% and the inhibition (inhibition, at 5 µM) was determined as 3.3%. In the same order, the values of `O=C(O)[C@H]1CCCC[C@H]1C(=O)NC(CN1C(=O)c2ccccc2C1=O)c1ccccc1` (stereo partly specified) are 0.3% (inactive) and 0.3%. As to `Cc1cc(C)c(S(=O)(=O)Nc2nc(NCCO)nc3ccccc23)c(C)c1`, the inhibition (at 50 µM) was 6.8% (inactive) and the inhibition (inhibition, at 5 µM) amounted to 3.6%.

With `COC(=O)[C@H]1CCCC[C@H]1C(=O)N1CCc2ccccc2[C@H]1CN1C(=O)c2ccccc2C1=O`, the inhibition (at 50 µM) is 1.6% (inactive) and the inhibition (inhibition, at 5 µM) is -0.6%. In the same order, the values of `Cc1ccc(S(=O)(=O)NC2=CC(=N[C@@H](C)C(=O)OC(C)(C)C)C(=O)c3ccccc32)c(C)c1` are 10.5% (inactive) and -5.37%.

For `O=C(O)[C@H]1C2C=CC(C2)[C@H]1C(=O)N1CCc2ccccc2C1CN1C(=O)c2ccccc2C1=O` (stereo partly specified), the inhibition reads like this: (at 50 µM) 42.4%; (inhibition, at 5 µM) 4.9%. Turning to `O=C(NC[C@@H]1c2ccccc2CCN1C(=O)[C@@H]1CCCC[C@@H]1C(=O)O)OCC1c2ccccc2-c2ccccc21`, the inhibition (at 50 µM) is 3.6% (inactive) and the inhibition (inhibition, at 5 µM) was determined as 5%.

As for `COC(=O)C(C(=O)OC)c1cc(NS(=O)(=O)c2c(C)cc(C)cc2C)c2ccccc2c1O`, the inhibition by setting is: (at 50 µM) 93.1%; (inhibition, at 5 µM) 65.9%. For the compound `NC(=O)c1ccccc1C(=O)NC[C@@H]1c2ccccc2CCN1C(=O)[C@@H]1CCCC[C@@H]1C(=O)O`, the inhibition by setting is: (at 50 µM) 83%; (inhibition, at 5 µM) 38.6%. In the same order, the values of `O=C(O)[C@H]1CCCC[C@H]1C(=O)N1CCc2ccccc2[C@H]1CNc1nc(Cl)nc2ccccc12` are 3.7% (inactive) and -1.3%. On the same counts, the results for `CCOC(=O)C(C(=O)OCC)c1cc(CN2C(=O)c3ccccc3C2=O)c2ccccc2n1` are 8.32% (inactive) and 11.9%.

On to `O=C(O)[C@H]1CCCC[C@H]1C(=O)N1CCc2ccccc2C1CCN1C(=O)c2ccccc2C1=O` (stereo partly specified), for which the inhibition was 8.8% (inactive) and 2.3% (inactive) (at 50 µM); -2.2% and 0.5% (inhibition, at 5 µM). As for `O=C(O)[C@H]1CCCC[C@H]1C(=O)N1CCc2ccccc2[C@H]1CNS(=O)(=O)c1ccccc1`, the inhibition is, setting by setting: (at 50 µM) 12.9% (inactive); (inhibition, at 5 µM) -3.1%. Regarding `O=C(Oc1cc(CN2C(=O)c3ccccc3C2=O)c2ccccc2[n+]1[O-])c1cccc(Cl)c1`, the inhibition by setting is: (at 50 µM) 7.85% (inactive); (inhibition, at 5 µM) -2.91%. As for `O=C(O)C1CCCCC1C(=O)N1CCc2ccccc2C1CN1Cc2ccccc2C1=O` (stereo unspecified), the inhibition (at 50 µM) is 77.7% and the inhibition (inhibition, at 5 µM) came to 27.7%. On the same counts, the results for `O=C(O)C1CCCCC1C(=O)N1CCc2ccccc2C1CN1C(=O)[C@H]2CCCC[C@H]2C1=O` (stereo partly specified) are 65.5% and 19.1%. In the same order, the values of `CCOC(=O)C(C(=O)OCC)c1cc(CNS(=O)(=O)c2ccc(C)cc2C)c2ccccc2n1` are 4.8% (inactive) and 3.9%.

Turning to `O=C1c2ccccc2C(=O)N1CC1=NCCc2ccccc21`, the inhibition runs as follows: (at 50 µM) -0.2% (inactive); (inhibition, at 5 µM) 1.1%. On the same counts, the results for `CCOC(=O)Cc1nc(NS(=O)(=O)c2c(C)cc(C)cc2C)c2ccccc2n1` are 4.3% (inactive) and 5.5%. In the same order, the values of `O=C(NCCCN1CCOCC1)c1ccccc1C(=O)NC[C@@H]1c2ccccc2CCN1C(=O)C1CCCCC1C(=O)O` (stereo partly specified) are 43.8% and 6.9%. `O=C(NC[C@@H]1c2ccccc2CCN1C(=O)[C@@H]1CCCC[C@@H]1C(=O)O)c1ccccc1`: the inhibition (at 50 µM) was -3.5% (inactive) and the inhibition (inhibition, at 5 µM) was 1.5%. With `O=C(Cc1ccccc1)NC[C@@H]1c2ccccc2CCN1C(=O)[C@@H]1CCCC[C@@H]1C(=O)O`, the inhibition (at 50 µM) was 36.9% and the inhibition (inhibition, at 5 µM) was 7%. Turning to `O=C(O)/C=C\C(=O)N1CCc2ccccc2C1CN1C(=O)c2ccccc2C1=O` (stereo unspecified), the inhibition is 21.5% (at 50 µM) and 1.1% (inhibition, at 5 µM). In the same order, the values of `NC(=O)[C@H]1CCCC[C@H]1C(=O)N1CCc2ccccc2[C@H]1CN1C(=O)c2ccccc2C1=O` are 36.7% and 5.6%. On the same counts, the results for `O=C(O)C1CCCCC1C(=O)N1CCCCC1CN1C(=O)c2ccccc2C1=O` (stereo unspecified) are 13.5% (inactive) and 0.4%. On the same counts, the results for `CCOC(=O)C(C(=O)OCC)c1nc(NS(=O)(=O)c2c(C)cc(C)cc2C)c2ccccc2n1` are -2.5% (inactive) and -6%. Turning to `O=C(O)CCC(=O)N1CCc2ccccc2C1CN1C(=O)c2ccccc2C1=O` (stereo unspecified), the inhibition is, setting by setting: (at 50 µM) 11.4% (inactive); (inhibition, at 5 µM) -2.3%. With `O=C(O)C1CCCCC1C(=O)NCC1c2ccccc2CCN1C(=O)Cc1ccccc1` (stereo unspecified), the inhibition runs as follows: (at 50 µM) -4% (inactive); (inhibition, at 5 µM) 3.3%. On the same counts, the results for `COC(=O)C1CCCCC1C(=O)N1CCc2ccccc2C1CN1C(=O)c2ccccc2C1=O` (stereo unspecified) are 6.8% (inactive) and 3.3%.

For the compound `CC(C)CNc1nc(NS(=O)(=O)c2ccccc2)c2ccccc2n1`, the inhibition is 3.3% (inactive) (at 50 µM) and 1% (inhibition, at 5 µM). On the same counts, the results for `Cc1cc(C)c(S(=O)(=O)Nc2cc(C(C(=O)OCc3ccccc3)C(=O)OCc3ccccc3)c(O)c3ccccc23)c(C)c1` are 7.1% (inactive) and 4.69%. Regarding `CC(=O)Nc1cc(NS(=O)(=O)c2c(C)cc(C)cc2C)c2ccccc2c1O`, the inhibition is 13.9% (inactive) (at 50 µM) and 9.6% (inhibition, at 5 µM). For `Cc1ccc(S(=O)(=O)NC[C@@H]2c3ccccc3CCN2C(=O)[C@@H]2CCCC[C@@H]2C(=O)O)c(C)c1`, the inhibition is 17.1% (inactive) (at 50 µM) and 0.1% (inhibition, at 5 µM).
